In ChEMBL document CHEMBL1135410, “Adenine nucleotide analogues locked in a Northern methanocarba conformation: enhanced stability and potency as P2Y(1) receptor agonists” (J Med Chem, 2002):
Active and inactive are the calls of the source. The rule behind the calls is not given here.

What was measured:
P2Y purinoceptor 1 [1] = target: T1, P2Y purinoceptor 1 (Homo sapiens, UniProt P47900); assay: Accumulation of inositol phosphate in 1321N1 astrocytoma cells expressing human P2Y1 purinoceptor; type: cell-based
Procedure, shortened: (§1)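 Inositol phosphate accumulation measured in 1321N1 human astrocytoma cells stably expressing human P2Y1, P2Y2, P2Y4 or P2Y11 receptor. Full concentration–effect curves, repeated in at least three separate experiments run in duplicate or triplicate. EC50 from four-parameter logistic fit. Relative efficacy (%) taken against a maximal effective concentration of UTP or UDP in the same experiment.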

P2Y purinoceptor 1 [2] = target: P2Y purinoceptor 1 (Meleagris gallopavo, UniProt P49652); assay: Activation of Purinoceptor P2Y1-mediated phospholipase C in turkey erythrocyte membranes; type: cell membranes
Procedure, shortened: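 Turkey erythrocytes labelled 18–24 h at 37 °C with 2-[3H]myo-inositol in inositol-free DMEM. Total [3H]inositol phosphates separated by anion exchange. EC50 from four-parameter logistic fit, at least three experiments.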

P2Y purinoceptor 2 [3] = target: T2, P2Y purinoceptor 2 (Homo sapiens, UniProt P41231); assay: (§2) Agonist activity by measuring inositol phosphate accumulation in 1321N1 human astrocytoma cells stably expressing human P2Y purinoceptor 2; type: functional; procedure, shortened: as §1
Rattus norvegicus = species: Rattus norvegicus; assay: Hydrolysis rate of compound as substrate of purified recombinant rat Ecto-5'-nucleotidase; type: functional; parameters: scale not given: the % may be the effect or the level left
Procedure, shortened: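 Purified baculovirus-expressed rat ecto-5′-nucleotidase (0.5 μg) incubated 10 min at 37 °C with 100 μM (final) substrate in Tris-buffered saline containing 0.4 mM MgCl2, pH 7.4. Reaction stopped with 5% TCA. Released inorganic phosphate measured by the Lanzetta method. Activity expressed relative to AMP (100%). Two experiments, each in duplicate.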

[4] = target: P2Y purinoceptor 4 (Homo sapiens) (UniProt P51582); assay: Agonist activity by measuring inositol phosphate accumulation in 1321N1 human astrocytoma cells stably expressing human P2Y purinoceptor 4; No effect as either agonist or antagonist at 10 uM; type: functional; procedure, shortened: as §1
P2Y purinoceptor 2 [5] = target: T2, P2Y purinoceptor 2; assay: Agonist activity by measuring inositol phosphate accumulation in 1321N1 human astrocytoma cells stably expressing human P2Y purinoceptor 2; No effect as either agonist or antagonist at 10 uM; type: functional
[6] = target: T3, Ectonucleoside triphosphate diphosphohydrolase 1 (Rattus norvegicus) (UniProt P97687); assay: Hydrolysis rate as substrate of rat Ectonucleoside triphosphate diphosphohydrolase 1 (NTPDase 1) (Ecto-apyrase); parameters: scale not given: the % may be the effect or the level left
T3 sequence (whole entry): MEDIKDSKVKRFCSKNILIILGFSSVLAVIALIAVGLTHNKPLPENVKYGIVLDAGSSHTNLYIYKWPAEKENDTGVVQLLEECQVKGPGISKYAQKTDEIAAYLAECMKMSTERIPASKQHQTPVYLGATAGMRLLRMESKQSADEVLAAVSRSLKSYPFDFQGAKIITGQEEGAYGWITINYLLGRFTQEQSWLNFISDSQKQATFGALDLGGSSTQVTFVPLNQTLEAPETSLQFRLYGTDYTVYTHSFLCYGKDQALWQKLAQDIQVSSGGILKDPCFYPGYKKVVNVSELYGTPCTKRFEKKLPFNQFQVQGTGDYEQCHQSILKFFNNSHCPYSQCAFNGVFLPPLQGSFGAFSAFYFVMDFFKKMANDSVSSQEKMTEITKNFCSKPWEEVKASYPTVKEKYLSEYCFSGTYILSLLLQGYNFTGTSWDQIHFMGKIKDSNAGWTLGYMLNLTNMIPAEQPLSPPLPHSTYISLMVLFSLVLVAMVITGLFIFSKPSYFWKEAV
Procedure, shortened: (§3)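 Intact CHO cells stably expressing rat NTPDase1 or NTPDase2, seeded 24 h before assay. Incubated at 37 °C in Hepes-buffered saline, pH 7.4, with nucleotide substrate. Supernatant aliquots taken over time and analysed by HPLC at 260 nm. Rate expressed relative to ATP (100%). Nontransfected CHO cells served as control. Two experiments, each in duplicate.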

[7] = target: T4, Ectonucleoside triphosphate diphosphohydrolase 2 (Rattus norvegicus) (UniProt O35795); assay: Hydrolysis rate as substrate of rat Ectonucleoside triphosphate diphosphohydrolase 2 (NTPDase 2) (Ecto-apyrase); parameters: scale not given: the % may be the effect or the level left; procedure, shortened: as §3
T4 sequence (whole entry): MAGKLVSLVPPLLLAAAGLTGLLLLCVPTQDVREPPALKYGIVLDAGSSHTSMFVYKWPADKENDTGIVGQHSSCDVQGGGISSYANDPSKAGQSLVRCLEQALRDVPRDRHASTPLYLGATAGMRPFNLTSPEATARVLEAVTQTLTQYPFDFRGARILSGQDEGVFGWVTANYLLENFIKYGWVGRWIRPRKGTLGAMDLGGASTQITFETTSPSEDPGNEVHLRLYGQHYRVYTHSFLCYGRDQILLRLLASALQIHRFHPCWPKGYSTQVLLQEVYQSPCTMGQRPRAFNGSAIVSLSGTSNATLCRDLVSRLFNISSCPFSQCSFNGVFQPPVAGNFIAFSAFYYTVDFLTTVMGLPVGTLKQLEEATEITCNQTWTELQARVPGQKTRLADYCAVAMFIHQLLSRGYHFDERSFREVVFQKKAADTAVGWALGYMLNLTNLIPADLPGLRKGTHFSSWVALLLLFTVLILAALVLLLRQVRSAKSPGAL

[8] = target: T5, P2Y purinoceptor 11 (Homo sapiens) (UniProt Q96G91); assay: Agonist activity by measuring inositol phosphate accumulation in 1321N1 human astrocytoma cells stably expressing human P2Y purinoceptor 11; type: functional; procedure, shortened: as §1
T5 sequence (whole entry): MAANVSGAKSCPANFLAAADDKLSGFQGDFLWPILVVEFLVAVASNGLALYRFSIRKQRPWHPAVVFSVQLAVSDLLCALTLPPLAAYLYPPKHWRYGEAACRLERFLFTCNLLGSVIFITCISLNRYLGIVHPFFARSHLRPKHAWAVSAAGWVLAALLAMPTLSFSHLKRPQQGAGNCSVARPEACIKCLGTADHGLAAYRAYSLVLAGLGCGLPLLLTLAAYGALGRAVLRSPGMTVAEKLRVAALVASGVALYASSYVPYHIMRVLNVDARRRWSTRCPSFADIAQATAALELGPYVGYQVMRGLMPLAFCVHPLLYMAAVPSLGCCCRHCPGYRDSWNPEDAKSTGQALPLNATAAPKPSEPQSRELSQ

[9] = target: P2Y purinoceptor 4 (Homo sapiens) (UniProt P51582); assay: Agonist activity by measuring inositol phosphate accumulation in 1321N1 human astrocytoma cells stably expressing human P2Y purinoceptor 4; type: functional; procedure, shortened: as §1
[10] = target: P2Y purinoceptor 1 (Meleagris gallopavo) (UniProt P49652); assay: Agonist activity by measuring Purinoceptor P2Y1-promoted phospholipase C activity in turkey erythrocyte membranes; No effect as either agonist or antagonist at 10 uM; type: functional, cell membranes
Procedure, shortened: (§4)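 Turkey erythrocytes labelled 18–24 h at 37 °C with 2-[3H]myo-inositol in inositol-free DMEM. Ghosts (about 175 μg protein) incubated 5 min at 30 °C in pH 7.0 Hepes/KCl buffer with EGTA, CaCl2 and MgSO4, plus 1 μM GTPγS and the agonist. Total [3H]inositol phosphates separated by anion exchange. EC50 from four-parameter logistic fit, at least three experiments.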

P2Y purinoceptor 1 [11] = target: T1, P2Y purinoceptor 1; assay: Agonist activity by measuring inositol phosphate accumulation in 1321N1 human astrocytoma cells stably expressing human P2Y purinoceptor 1; No effect as either agonist or antagonist at 10 uM; type: functional; procedure, shortened: as §1
P2Y purinoceptor 2 [12] = target: T2, P2Y purinoceptor 2; assay: as §2; type: functional; procedure, shortened: as §1; remark: listed apart in the source
[13] = target: P2Y purinoceptor 4 (Homo sapiens) (UniProt P51582); assay: Agonist activity by measuring the agonist potencies of the corresponding ribose- containing nucleotides, for the receptor subtype human P2Y purinoceptor 4; No effect as either agonist or antagonist at 10 uM; type: functional; procedure, shortened: as §1
[14] = target: T5, P2Y purinoceptor 11 (Homo sapiens); assay: Agonist activity by measuring inositol phosphate accumulation in 1321N1 human astrocytoma cells stably expressing human P2Y purinoceptor 11; No effect as either agonist or antagonist at 10 uM; type: functional; procedure, shortened: as §1
[15] = target: P2Y purinoceptor 1 (Meleagris gallopavo) (UniProt P49652); assay: Agonist activity by measuring Purinoceptor P2Y1-promoted phospholipase C activity in turkey erythrocyte membranes; type: functional, cell membranes; procedure, shortened: as §4

Chain of P2Y purinoceptor 4 (Homo sapiens) (P51582 whole entry): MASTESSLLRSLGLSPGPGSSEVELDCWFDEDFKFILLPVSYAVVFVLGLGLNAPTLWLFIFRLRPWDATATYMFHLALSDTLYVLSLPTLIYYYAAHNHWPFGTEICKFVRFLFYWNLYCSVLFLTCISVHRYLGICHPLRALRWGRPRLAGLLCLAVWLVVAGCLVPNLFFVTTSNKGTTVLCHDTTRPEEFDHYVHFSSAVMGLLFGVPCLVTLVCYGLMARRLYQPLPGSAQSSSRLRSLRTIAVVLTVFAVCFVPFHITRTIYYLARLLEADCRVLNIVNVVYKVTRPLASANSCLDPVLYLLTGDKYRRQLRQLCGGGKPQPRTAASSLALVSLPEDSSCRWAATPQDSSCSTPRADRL
T2 sequence (P41231 whole entry): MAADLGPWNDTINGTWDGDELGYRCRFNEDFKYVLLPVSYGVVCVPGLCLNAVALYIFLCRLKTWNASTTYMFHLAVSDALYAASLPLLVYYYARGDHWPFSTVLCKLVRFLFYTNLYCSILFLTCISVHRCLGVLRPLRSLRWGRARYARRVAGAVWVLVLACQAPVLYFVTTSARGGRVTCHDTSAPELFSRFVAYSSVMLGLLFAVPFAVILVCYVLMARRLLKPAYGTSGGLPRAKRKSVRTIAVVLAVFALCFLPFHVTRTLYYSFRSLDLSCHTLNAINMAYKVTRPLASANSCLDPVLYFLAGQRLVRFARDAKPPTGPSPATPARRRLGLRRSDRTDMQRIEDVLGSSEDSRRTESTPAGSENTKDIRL
T1 sequence (P47900 whole entry): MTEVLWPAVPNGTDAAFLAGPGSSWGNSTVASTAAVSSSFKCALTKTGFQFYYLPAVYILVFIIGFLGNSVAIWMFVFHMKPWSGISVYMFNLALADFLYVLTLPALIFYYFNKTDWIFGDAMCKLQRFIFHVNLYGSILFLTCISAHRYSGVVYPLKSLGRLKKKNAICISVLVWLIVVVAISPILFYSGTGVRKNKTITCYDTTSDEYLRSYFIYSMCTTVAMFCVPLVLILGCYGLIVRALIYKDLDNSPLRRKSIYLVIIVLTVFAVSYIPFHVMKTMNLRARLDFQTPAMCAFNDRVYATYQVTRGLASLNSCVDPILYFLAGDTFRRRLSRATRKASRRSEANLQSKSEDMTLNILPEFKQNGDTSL
Chain of P2Y purinoceptor 1 (Meleagris gallopavo, UniProt P49652) (P49652 whole entry): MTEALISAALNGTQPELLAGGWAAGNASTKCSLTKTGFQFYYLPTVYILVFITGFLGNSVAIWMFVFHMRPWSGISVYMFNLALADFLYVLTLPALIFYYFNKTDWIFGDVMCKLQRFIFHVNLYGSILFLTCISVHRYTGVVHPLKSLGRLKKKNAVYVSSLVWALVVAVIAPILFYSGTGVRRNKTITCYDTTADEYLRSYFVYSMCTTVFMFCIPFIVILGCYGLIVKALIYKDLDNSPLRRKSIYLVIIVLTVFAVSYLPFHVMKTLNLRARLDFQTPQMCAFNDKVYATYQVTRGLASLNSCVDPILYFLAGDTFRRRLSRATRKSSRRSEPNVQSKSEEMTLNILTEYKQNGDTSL
Chain of P2Y purinoceptor 1 (Meleagris gallopavo) (P49652 whole entry): as above

Row | Structure (SMILES) | EC50 (P2Y purinoceptor 1 [1]) | EC50 (P2Y purinoceptor 1 [2]) | EC50 (P2Y purinoceptor 2 [3]) | further results
1 | Nc1nc(Cl)nc2c1ncn2[C@@H]1O[C@H](COP(=O)(O)OP(=O)(O)OP(=O)(O)O)[C@@H](O)[C@H]1O | 770 nM | 720 nM | 2300 nM | 
2 | Nc1ncnc2c1ncn2[C@@]12C[C@@H]1[C@H](COP(=O)(O)O)[C@H](O)[C@@H]2O |  |  |  | Activity (Rattus norvegicus): 0%
3 | C[S+]([O-])c1nc(N)c2ncn([C@H]3[C@H](O)[C@H](O)[C@@]4(COP(=O)(O)O)C[C@H]34)c2n1 (stereo partly specified) |  | 36.6 nM |  | 
4 | Nc1nc(Cl)nc2c1ncn2[C@H]1[C@H](O)[C@H](O)[C@@]2(COP(=O)(O)O)C[C@@H]12 | 1890 nM | 3900 nM |  | 
5 | Nc1ncnc2c1ncn2C12CC1C(COP(=O)(O)OP(=O)(O)OP(=O)(O)O)C(O)C2O (stereo unspecified) |  |  |  | Activity [6]: 57%; Activity [7]: 34%
6 | Nc1ncnc2c1ncn2[C@@H]1O[C@H](COP(=O)(O)OP(=O)(O)CP(=O)(O)O)[C@@H](O)[C@H]1O |  |  |  | NE [10]: inactive; NE (P2Y purinoceptor 2 [5]): inactive; NE (P2Y purinoceptor 1 [11]): inactive
7 | CSc1nc(N)c2ncn([C@@H]3O[C@H](COP(=O)(O)O)[C@@H](O)[C@H]3O)c2n1 |  |  |  | % of maximal effect [15]: 15%; NE [14]: inactive; NE (P2Y purinoceptor 1 [11]): inactive

More lines, main results first:

Row | EC50 (P2Y purinoceptor 1 [1]) | EC50 (P2Y purinoceptor 1 [2]) | EC50 (P2Y purinoceptor 2 [3]) | Structure (SMILES) | further results
8 | 7 nM | 3 nM | 1900 nM | Nc1nc(Cl)nc2c1ncn2C1C(O)C(O)[C@@]2(COP(=O)(O)OP(=O)(O)OP(=O)(O)O)C[C@@H]12 (stereo partly specified) | 
9 | 158 nM | 11300 nM |  | Nc1ncnc2c1ncn2C1C(O)C(O)[C@@]2(COP(=O)(O)OP(=O)(O)CP(=O)(O)O)C[C@H]12 (stereo partly specified) | NE [4]: inactive; NE (P2Y purinoceptor 2 [5]): inactive
10 | 9 nM | 6 nM | 8400 nM | CNc1nc(Cl)nc2c1ncn2C1C(O)C(O)[C@@]2(COP(=O)(O)OP(=O)(O)OP(=O)(O)O)C[C@@H]12 (stereo partly specified) | 
11 |  | 14 nM | 91 nM | Nc1ncnc2c1ncn2C1C(O)C(O)C2(COP(=O)(O)OP(=O)(O)OP(=O)(O)O)CC12 (stereo unspecified) | Activity [6]: 52%; % of maximal effect [8]: 35%; Activity [7]: 4%; % of maximal effect [9]: 32%
12 | 0.4 nM | 0.88 nM |  | CSc1nc(N)c2ncn([C@H]3[C@H](O)[C@H](O)[C@@]4(COP(=O)(O)OP(=O)(O)O)C[C@@H]34)c2n1 | % of maximal effect (P2Y purinoceptor 2 [12]): 54%; NE [13]: inactive; NE [14]: inactive
